Results published in ChEMBL document CHEMBL1125823, “2-Phenylindole-linked [2-(aminoalkyl)pyridine]dichloroplatinum(II): complexes with a selective action on estrogen receptor positive mammary tumors” (1991).

How the values were obtained:
[1] = molecular target: T1, Estrogen receptor (Mus musculus) (UniProt O08537+P19785); assay: Uterotrophic effect in mice as relative uterine weight(mg) at 15 ug (control = 12.3+/-3.7); format: functional, tissue-based
Procedure, shortened: (§1)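 Immature mice dosed sc per animal on three consecutive days; vehicle controls. Killed and weighed 24 h after last injection; uteri fixed in Bouin solution 2 h, washed with alcoholic LiCl, dried at 100 °C for 24 h. Relative uterus weight = uterine dry weight (mg)/body weight (g) × 100; mean of 6-10 animals ± SD.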
Target sequence in this assay (O08537 whole entry, looked up): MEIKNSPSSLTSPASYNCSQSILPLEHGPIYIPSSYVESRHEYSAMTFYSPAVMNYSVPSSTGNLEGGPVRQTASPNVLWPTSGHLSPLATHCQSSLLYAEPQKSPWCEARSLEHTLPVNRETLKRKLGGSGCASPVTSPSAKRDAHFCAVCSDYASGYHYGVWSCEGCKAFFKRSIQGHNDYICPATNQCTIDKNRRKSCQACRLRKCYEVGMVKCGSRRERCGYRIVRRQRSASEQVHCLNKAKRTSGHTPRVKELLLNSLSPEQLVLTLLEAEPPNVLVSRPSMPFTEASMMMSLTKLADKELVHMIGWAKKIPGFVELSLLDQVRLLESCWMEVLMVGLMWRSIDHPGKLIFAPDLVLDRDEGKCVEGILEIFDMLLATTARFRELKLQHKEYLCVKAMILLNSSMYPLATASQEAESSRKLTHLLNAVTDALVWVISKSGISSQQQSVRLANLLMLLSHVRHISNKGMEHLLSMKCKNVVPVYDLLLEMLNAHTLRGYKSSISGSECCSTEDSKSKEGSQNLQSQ
Target sequence in this assay (P19785 whole entry, looked up): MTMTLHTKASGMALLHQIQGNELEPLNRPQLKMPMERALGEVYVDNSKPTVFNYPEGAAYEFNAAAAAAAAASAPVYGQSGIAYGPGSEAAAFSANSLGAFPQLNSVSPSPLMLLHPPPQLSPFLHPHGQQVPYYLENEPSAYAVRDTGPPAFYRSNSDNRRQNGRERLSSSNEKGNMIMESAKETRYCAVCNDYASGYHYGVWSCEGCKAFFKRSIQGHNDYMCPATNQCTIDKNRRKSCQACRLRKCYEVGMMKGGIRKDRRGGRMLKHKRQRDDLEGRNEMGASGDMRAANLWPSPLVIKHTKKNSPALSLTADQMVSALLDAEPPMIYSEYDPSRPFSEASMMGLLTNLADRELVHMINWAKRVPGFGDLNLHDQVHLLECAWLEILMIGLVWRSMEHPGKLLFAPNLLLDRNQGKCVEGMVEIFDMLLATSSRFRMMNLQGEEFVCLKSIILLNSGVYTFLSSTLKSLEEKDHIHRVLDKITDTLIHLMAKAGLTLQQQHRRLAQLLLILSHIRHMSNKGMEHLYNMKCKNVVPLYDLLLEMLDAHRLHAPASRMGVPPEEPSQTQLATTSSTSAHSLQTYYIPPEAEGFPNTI

[2] = tested on: MCF7; assay: Effect on [3H]thymidine incorporation into estrogen receptor positive MCF-7 human breast cancer cells at 1x10E-6M; format: functional
Procedure, shortened: (§2)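 MCF-7 cells were grown in MEM with charcoal-treated 5% newborn calf serum and phenol red, then treated with compounds in 0.1% DMF (renewed on day 4) alongside DMF controls. They were labeled 3 days later with 1 µCi [³H]thymidine per well for 2 h, and incorporated radioactivity per dish was measured; mean of six dishes ± SD; % T/C.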

[3] = molecular target: T1, Estrogen receptor (Mus musculus); assay: Percent inhibition of estrone stimulated uterotrophic effect in mice at 15 ug; format: functional
Procedure, shortened: (§3)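 Immature mice given test compound per animal sc on three consecutive days together with 0.4 μg estrone/animal/day. Killed 24 h after last injection; uteri fixed in Bouin, dried 100 °C 24 h and weighed. Inhibition = 100 − [(W_S,T − W_V)/(W_S − W_V) × 100] using relative uterus weights; 6-10 animals; Wilcoxon-Mann-Whitney U test.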
Target sequence in this assay (O08537 whole entry, looked up): as the sequence (O08537 whole entry, looked up) above
Target sequence in this assay (P19785 whole entry, looked up): as the sequence (P19785 whole entry, looked up) above

[4] = tested on: MCF7; assay: Effect on Estrogen receptor positive MCF-7 human breast cancer cell proliferation at 1x10E-6M; format: functional
Procedure, shortened: (§4)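 MCF-7 cells were kept in MEM with 5% charcoal-treated newborn calf serum and phenol red for 2 weeks, then about 2×10^4 cells were plated per well. Compounds in 0.1% DMF were added 2 days later and renewed on day 4; DMF alone served as control. Coulter cell counts were taken on day 5; mean of six dishes ± SD; % T/C.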

[5] = molecular target: T1, Estrogen receptor (Mus musculus); assay: Anti-uterotrophic effect in mice as relative uterine weight(mg) at 150 ug; format: functional
Procedure, shortened: (§5)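 Immature mice received the compound sc per animal on three consecutive days, alone or with 0.4 µg estrone per animal per day. Uteri were taken 24 h after the last injection, Bouin-fixed, dried at 100 °C for 24 h and weighed. Relative uterus weight = dry weight (mg)/body weight (g) × 100; mean of 6-10 animals ± SD; Mann-Whitney U test.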
Target sequence in this assay (O08537 whole entry, looked up): as the sequence (O08537 whole entry, looked up) above
Target sequence in this assay (P19785 whole entry, looked up): as the sequence (P19785 whole entry, looked up) above

[6] = tested on: MCF7; assay: Effect on [3H]thymidine incorporation into estrogen receptor positive MCF-7 human breast cancer cells at 5x10E-6M (control = 28.2+/-3.0); format: functional
Procedure, shortened: (§6)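 MCF-7 cells in improved MEM with glutamine, gentamycin and 5% newborn calf serum, switched to charcoal-treated serum two weeks ahead; phenol red present; 37 °C, 5% CO2. About 2×10^4 cells plated per well; compound in 0.1% DMF added 2 days later, renewed on day 4; labelled 3 days later with 1 μCi [3H]thymidine per well for 2 h; cpm/dish, mean of six dishes ± SD.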

[7] = tested on: MCF7; assay: Effect on Estrogen receptor positive MCF-7 human breast cancer cell proliferation at 1x10E-6M (control = 66.9+/-7.0); format: functional; procedure, shortened: as §4
[8] = tested on: MCF7; assay: Effect on Estrogen receptor positive MCF-7 human breast cancer cell proliferation at 5x10E-6M (control = 66.9+/-7.0); format: functional; procedure, shortened: as §4
[9] = tested on: MCF7; assay: Effect on [3H]thymidine incorporation into estrogen receptor positive MCF-7 human breast cancer cells at 1*10^-6 M (control = 28.2+/-3.0); format: functional; procedure, shortened: as §2
[10] = tested on: MCF7; assay: Effect on [3H]thymidine incorporation into estrogen receptor positive MCF-7 human breast cancer cells at 5x10E-6M; format: functional; procedure, shortened: as §6
[11] = tested on: MCF7; assay: Effect on Estrogen receptor positive MCF-7 human breast cancer cell proliferation at 5x10E-6M; format: functional; procedure, shortened: as §4
[12] = molecular target: T1, Estrogen receptor (Mus musculus); assay: Percent inhibition of estrone stimulated uterotrophic effect in mice at 150 ug; format: functional; procedure, shortened: as §3
Target sequence in this assay (O08537 whole entry, looked up): as the sequence (O08537 whole entry, looked up) above
Target sequence in this assay (P19785 whole entry, looked up): as the sequence (P19785 whole entry, looked up) above

[13] = molecular target: T1, Estrogen receptor (Mus musculus); assay: Anti-uterotrophic effect in mice as relative uterine weight(mg) at 15 ug; format: functional; procedure, shortened: as §5
Target sequence in this assay (O08537 whole entry, looked up): as the sequence (O08537 whole entry, looked up) above
Target sequence in this assay (P19785 whole entry, looked up): as the sequence (P19785 whole entry, looked up) above

[14] = molecular target: T1, Estrogen receptor (Mus musculus); assay: Uterotrophic effect in mice as relative uterine weight(mg) at 150 ug (control = 12.3+/-3.7); format: functional, tissue-based; procedure, shortened: as §1
Target sequence in this assay (O08537 whole entry, looked up): as the sequence (O08537 whole entry, looked up) above
Target sequence in this assay (P19785 whole entry, looked up): as the sequence (P19785 whole entry, looked up) above

[15] = molecular target: T1, Estrogen receptor (Mus musculus); assay: Anti-uterotrophic effect in hormone-dependent transplant MXT bearing mice as relative uterine weight in treated and control mice at 1.5 mg; format: functional
Target sequence in this assay (P19785 whole entry, looked up, chain 1 of 2): as the sequence (P19785 whole entry, looked up) above
Target sequence in this assay (O08537 whole entry, looked up, chain 2 of 2): as the sequence (O08537 whole entry, looked up) above

[16] = species: Mus musculus; assay: Relative tumor weight in treated compared to control mice bearing hormone-dependent transplanted MXT mammary tumors at 1.5 mg; format: functional, organism-based
[17] = species: Mus musculus; assay: Anti-tumor activity in hormone-dependent transplant MXT mammary tumor bearing mice at 1.5 mg (control=534+/-652); format: functional, organism-based
[18] = tested on: MCF7; assay: Effect on Estrogen receptor positive MCF-7 human breast cancer cell proliferation at 5x10E-6M (control = 62.3+/-8.8); format: functional; procedure, shortened: as §4
[19] = tested on: MCF7; assay: Effect on [3H]thymidine incorporation into estrogen receptor positive MCF-7 human breast cancer cells at 5x10E-6M (control = 43.4+/-1.8); format: functional; procedure, shortened: as §6
[20] = molecular target: T1, Estrogen receptor (Mus musculus); assay: Uterotrophic effect in mice as relative uterine weight(mg) at 150 ug (control = 14.6+/-2.7); format: functional, tissue-based; procedure, shortened: as §1
[21] = molecular target: T1, Estrogen receptor (Mus musculus); assay: Uterotrophic effect in mice as relative uterine weight(mg) at 15 ug (control = 14.6+/-2.7); format: functional, tissue-based; procedure, shortened: as §1
[22] = tested on: MCF7; assay: Effect on Estrogen receptor positive MCF-7 human breast cancer cell proliferation at 1x10E-6M (control = 62.3+/-8.8); format: functional; procedure, shortened: as §4
[23] = tested on: MCF7; assay: Effect on [3H]thymidine incorporation into estrogen receptor positive MCF-7 human breast cancer cells at 1x10E-6M (control = 43.4+/-1.8); format: functional; procedure, shortened: as §2
[24] = molecular target: T1, Estrogen receptor (Mus musculus); assay: Anti-uterotrophic effect in mice as relative uterine weight(mg) at 250 ug; format: functional; procedure, shortened: as §5
Target sequence in this assay (P19785 whole entry, looked up, chain 1 of 2): as the sequence (P19785 whole entry, looked up) above
Target sequence in this assay (O08537 whole entry, looked up, chain 2 of 2): as the sequence (O08537 whole entry, looked up) above

[25] = molecular target: T1, Estrogen receptor (Mus musculus); assay: Uterotrophic effect in mice as relative uterine weight(mg) at 250 ug (control = 12.3+/-3.7); format: functional, tissue-based; procedure, shortened: as §1
Target sequence in this assay (P19785 whole entry, looked up, chain 1 of 2): as the sequence (P19785 whole entry, looked up) above
Target sequence in this assay (O08537 whole entry, looked up, chain 2 of 2): as the sequence (O08537 whole entry, looked up) above

[26] = molecular target: T1, Estrogen receptor (Mus musculus); assay: Uterotrophic effect in mice as relative uterine weight(mg) at 25 ug (control = 12.3+/-3.7); format: functional, tissue-based; procedure, shortened: as §1
Target sequence in this assay (P19785 whole entry, looked up, chain 1 of 2): as the sequence (P19785 whole entry, looked up) above
Target sequence in this assay (O08537 whole entry, looked up, chain 2 of 2): as the sequence (O08537 whole entry, looked up) above

[27] = species: Mus musculus; assay: Relative tumor weight in treated compared to control mice bearing hormone-dependent transplanted MXT mammary tumors at 20 mg; format: functional, organism-based
[28] = tested on: MCF7; assay: Effect on Estrogen receptor positive MCF-7 human breast cancer cell proliferation at 5x10E-6M (control = 22.3+/-3.3); format: functional; procedure, shortened: as §4
[29] = species: Mus musculus; assay: Relative tumor weight in treated compared to control mice bearing hormone-dependent transplanted MXT mammary tumors at 10 mg; format: functional, organism-based
[30] = molecular target: T1, Estrogen receptor (Mus musculus); assay: Anti-uterotrophic effect in hormone-dependent transplant MXT bearing mice as relative uterine weight in treated and control mice at 20 mg (control=100+/-30); format: functional
Target sequence in this assay (P19785 whole entry, looked up, chain 1 of 2): as the sequence (P19785 whole entry, looked up) above
Target sequence in this assay (O08537 whole entry, looked up, chain 2 of 2): as the sequence (O08537 whole entry, looked up) above

[31] = tested on: MCF7; assay: Effect on [3H]thymidine incorporation into estrogen receptor positive MCF-7 human breast cancer cells at 5x10E-6M (control = 7.7+/-0.8); format: functional; procedure, shortened: as §6
[32] = tested on: MCF7; assay: Effect on Estrogen receptor positive MCF-7 human breast cancer cell proliferation at 1x10E-6M (control = 22.3+/-3.3); format: functional; procedure, shortened: as §4
[33] = molecular target: T1, Estrogen receptor (Mus musculus); assay: Uterotrophic effect in mice as relative uterine weight(mg) at 25 ug (control = 12.4+/-3.7); format: functional, tissue-based; procedure, shortened: as §1
Target sequence in this assay (P19785 whole entry, looked up, chain 1 of 2): as the sequence (P19785 whole entry, looked up) above
Target sequence in this assay (O08537 whole entry, looked up, chain 2 of 2): as the sequence (O08537 whole entry, looked up) above

[34] = species: Mus musculus; assay: Anti-tumor activity in hormone-dependent transplant MXT mammary tumor bearing mice at 20 mg (control=534+/-652); format: functional, organism-based
[35] = tested on: MCF7; assay: Effect on [3H]thymidine incorporation into estrogen receptor positive MCF-7 human breast cancer cells at 1x10E-6M (control = 7.7+/-0.8); format: functional; procedure, shortened: as §2
[36] = molecular target: T1, Estrogen receptor (Mus musculus); assay: Anti-uterotrophic effect in hormone-dependent transplant MXT bearing mice as relative uterine weight in treated and control mice at 10 mg (control=100+/-30); format: functional
[37] = molecular target: T1, Estrogen receptor (Mus musculus); assay: Uterotrophic effect in mice as relative uterine weight(mg) at 250 ug (control = 12.4+/-3.7); format: functional, tissue-based; procedure, shortened: as §1
[38] = species: Mus musculus; assay: Anti-tumor activity in hormone-dependent transplant MXT mammary tumor bearing mice at 10 mg (control=534+/-652); format: functional, organism-based
[39] = molecular target: T1, Estrogen receptor (Mus musculus); assay: Anti-uterotrophic effect in hormone-dependent transplant MXT bearing mice as relative uterine weight in treated and control mice at 20 mg (control=100+/-24); format: functional
[40] = species: Mus musculus; assay: Anti-tumor activity in hormone-dependent transplant MXT mammary tumor bearing mice at 20 mg (control=388+/-269); format: functional, organism-based
[41] = molecular target: T1, Estrogen receptor (Mus musculus); assay: Uterotrophic effect in mice as relative uterine weight(mg) at 25 ug (control = […]+/-1.7); format: functional, tissue-based
[42] = molecular target: T1, Estrogen receptor (Mus musculus); assay: Uterotrophic effect in mice as relative uterine weight(mg) at 250 ug (control = […]+/-1.7); format: functional, tissue-based
[43] = molecular target: T1, Estrogen receptor (Mus musculus); assay: Uterotrophic effect in mice as relative uterine weight(mg) at 25 ug (control = 14.6+/-2.7); format: functional, tissue-based; procedure, shortened: as §1
[44] = molecular target: T1, Estrogen receptor (Mus musculus); assay: Percent inhibition of estrone stimulated uterotrophic effect in mice at 250 ug; format: functional; procedure, shortened: as §3
[45] = molecular target: T1, Estrogen receptor (Mus musculus); assay: Uterotrophic effect in mice as relative uterine weight(mg) at 250 ug (control = 14.6+/-2.7); format: functional, tissue-based; procedure, shortened: as §1

Cc1c(-c2ccc(O)cc2)n(CCCCCNCc2ccccn2)c2ccc(O)cc12
Relative uterus weight [1]: 16.4 mg | T/C [2]: 76% | inhibition [3]: 9% | T/C [4]: 64% | Relative uterus weight [5]: 44 mg | Activity [6]: 18900 | Cell no/dish [7]: 430000 | Cell no/dish [8]: 287000 | Activity [9]: 21600 | T/C [10]: 67% | T/C [11]: 43% | inhibition [12]: 5% | Relative uterus weight [13]: 42.6 mg | Relative uterus weight [14]: 13.3 mg

CISPLATIN
T/C [15]: 76% | T/C [16]: 12% | Tumor weight [17]: 64 mg

Cc1c(-c2ccc(O)cc2)n(CCCCNCc2ccccn2)c2ccc(O)cc12
T/C [2]: 87% | inhibition [3]: 4% | T/C [4]: 96% | Cell no/dish [18]: 452000 | Relative uterus weight [5]: 44 mg | Activity [19]: 33100 | T/C [10]: 76% | Relative uterus weight [20]: 15 mg | T/C [11]: 73% | Relative uterus weight [21]: 22.1 mg | inhibition [12]: 25% | Relative uterus weight [13]: 52.2 mg | Cell no/dish [22]: 598000 | Activity [23]: 37800

[5-hydroxy-3-methyl-2-(4-hydroxyphenyl)-1-[omega-[(2-pyridylmethyl)amino]pentyl]indole]dichloroplatinum (II) complex
Relative uterus weight [24]: 46.6 mg | T/C [2]: 60% | T/C [4]: 101% | Activity [6]: 15200 | Cell no/dish [7]: 674000 | Cell no/dish [8]: 571000 | Relative uterus weight [25]: 22.1 mg | Activity [9]: 16900 | Relative uterus weight [26]: 16.3 mg | T/C [10]: 54% | T/C [11]: 85%

[5-hydroxy-3-methyl-2-(4-hydroxyphenyl)-1-[omega-[(2-pyridylmethyl)amino]hexyl]indole]dichloroplatinum (II) complex
Relative uterus weight [24]: 56.3 mg | T/C [27]: 22% | T/C [2]: 18% | T/C [4]: 52% | Cell no/dish [28]: 124000 | T/C [29]: 36% | T/C [30]: 113% | Activity [31]: 900 | Cell no/dish [32]: 116000 | Relative uterus weight [33]: 20.2 mg | Tumor weight [34]: 121 mg | T/C [10]: 12% | Activity [35]: 1400 | T/C [11]: 56% | T/C [36]: 92% | Relative uterus weight [37]: 22.5 mg | Tumor weight [38]: 195 mg

[5-hydroxy-3-methyl-2-(4-hydroxyphenyl)-1-[omega-[(2-pyridylmethyl(1-ethyl))amino]hexyl]indole]dichloroplatinum (II) complex
T/C [39]: 104% | Relative uterus weight [24]: 48 mg | T/C [27]: 21% | Tumor weight [40]: 80 mg | Relative uterus weight [41]: 20.2 mg | Relative uterus weight [42]: 35.7 mg

[5-hydroxy-3-methyl-2-(4-hydroxyphenyl)-1-[omega-[(2-pyridylmethyl)amino]butyl]indole]dichloroplatinum (II) complex
Relative uterus weight [24]: 51.8 mg | Relative uterus weight [43]: 21.5 mg | T/C [2]: 88% | T/C [4]: 89% | Cell no/dish [18]: 489000 | inhibition [44]: 5% | Relative uterus weight [45]: 14.8 mg | Activity [19]: 29500 | T/C [10]: 68% | T/C [11]: 79% | Cell no/dish [22]: 554000 | Activity [23]: 38400
